For orientation: IC50 means the concentration needed to halve the response being measured.

The values that follow come from ChEMBL document CHEMBL1926509, “Discovery of pyrazolo[1,5-a]pyridines as p110α-selective PI3 kinase inhibitors” (Bioorg Med Chem, 2012).

Data set [1] has as its target T1, Phosphatidylinositol 4,5-bisphosphate 3-kinase catalytic subunit alpha isoform (Homo sapiens, UniProt P42336). The settings on record: 100 nM.
The next data set deals with HCT-116. The data set is described as follows: Antitumor activity against human HCT116 cells xenografted in Rag1 knockout mouse assessed as tumor growth inhibition at 20 mg/kg, ip qd for 14 days relative to untreated control. The data set is classed as functional. Particulars: HCT-116, ip, 336 h, route intraperitoneal, read-out: GI. A digest of the protocol: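 Female specific-pathogen-free Rag1−/− mice, age-matched, inoculated subcutaneously with 5×10⁶ HCT-116 cells in PBS. Dosed ip at 20 mg/kg q.d. for 14 days in 7.5% DMSO/42.5% PEG-400/20% hydroxypropyl-β-cyclodextrin/30% water; controls received vehicle only; n = 7 per group. Tumour volume measured three times weekly; 1-way ANOVA with Holm-Sidak comparison at study end.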
In general terms: A xenograft is tissue or cells of one species grown in another, often human tumour cells in immunodeficient mice.

Data set [2] addresses T2, Phosphatidylinositol 4,5-bisphosphate 3-kinase catalytic subunit delta isoform (Homo sapiens, UniProt O00329).
T2 sequence (O00329 whole entry): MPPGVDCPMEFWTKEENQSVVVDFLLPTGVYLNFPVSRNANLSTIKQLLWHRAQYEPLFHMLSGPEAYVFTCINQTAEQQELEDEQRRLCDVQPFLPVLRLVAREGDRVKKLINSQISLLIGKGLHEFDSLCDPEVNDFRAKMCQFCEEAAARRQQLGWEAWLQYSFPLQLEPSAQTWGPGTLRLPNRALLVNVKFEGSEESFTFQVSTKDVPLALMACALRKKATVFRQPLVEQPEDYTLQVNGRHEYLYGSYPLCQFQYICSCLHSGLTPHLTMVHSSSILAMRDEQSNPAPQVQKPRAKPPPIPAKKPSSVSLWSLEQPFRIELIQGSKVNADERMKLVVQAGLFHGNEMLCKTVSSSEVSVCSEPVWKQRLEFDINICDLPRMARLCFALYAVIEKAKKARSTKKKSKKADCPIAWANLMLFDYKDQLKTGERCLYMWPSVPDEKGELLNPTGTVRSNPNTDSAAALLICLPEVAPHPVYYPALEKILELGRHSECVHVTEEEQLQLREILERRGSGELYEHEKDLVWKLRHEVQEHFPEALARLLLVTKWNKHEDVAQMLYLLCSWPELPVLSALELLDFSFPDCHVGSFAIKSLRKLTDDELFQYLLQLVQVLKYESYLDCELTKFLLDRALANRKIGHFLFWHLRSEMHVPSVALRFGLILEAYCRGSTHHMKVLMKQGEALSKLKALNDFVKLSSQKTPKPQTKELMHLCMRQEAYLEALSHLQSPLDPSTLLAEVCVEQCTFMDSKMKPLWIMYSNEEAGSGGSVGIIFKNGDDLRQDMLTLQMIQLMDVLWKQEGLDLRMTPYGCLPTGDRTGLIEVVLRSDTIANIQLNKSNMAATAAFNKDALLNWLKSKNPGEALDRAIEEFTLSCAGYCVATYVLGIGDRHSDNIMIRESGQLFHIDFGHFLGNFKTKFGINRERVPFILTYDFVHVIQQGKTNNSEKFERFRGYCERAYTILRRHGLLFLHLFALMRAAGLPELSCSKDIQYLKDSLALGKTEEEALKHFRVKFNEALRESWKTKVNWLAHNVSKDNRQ
The data set is described as follows: Inhibition of recombinant PI3K p110delta using L-alpha-phosphatidylinositol as substrate and [gamma33P]ATP after 60 mins by thin layer chromatographic technique. Put shortly:
(§1)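 In-house recombinant class Ia PI3K isoform (0.1 µg) with L-α-phosphatidylinositol substrate in lipid kinase buffer (Tris–HCl pH 7.4, NaCl, EDTA), 1% DMSO final. Started with ATP mix (5 mM MgCl₂, 100 µM ATP plus [γ-³³P]ATP), 1 h at room temperature, stopped with 1 M HCl. Lipids extracted in two steps, separated by TLC, read by phosphorimager. Nine inhibitor concentrations; IC50 averaged over two experiments.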

Data set [3] has as its target Ribosomal protein S6 kinase alpha-1 (Homo sapiens) (UniProt Q15418). The data set is described as follows: Inhibition of RSK1 assessed as residual activity at 10 uM.
Data set [4] concerns the target High affinity nerve growth factor receptor (Homo sapiens) (UniProt P04629). The data set is described as follows: Inhibition of TrkA assessed as residual activity at 10 uM.
Data set [5] has as its target Phosphatidylinositol 4,5-bisphosphate 3-kinase catalytic subunit gamma isoform (Homo sapiens, UniProt P48736). Kind of data set: Inhibition of PI3K p110gamma. A digest of the protocol: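 Recombinant PI3K isoform made in-house, mixed with phosphatidylinositol substrate and inhibitor in 1% DMSO. Lipid kinase buffer (2× stock: 40 mM Tris-HCl pH 7.4, 200 mM NaCl, 1 mM EDTA). Started with ATP/MgCl₂ (5 mM)/[γ-³³P]ATP mix, 1 h at room temperature, stopped with 1 M HCl. Lipids extracted, separated by TLC and read by phosphorimager. Nine concentrations, run twice, IC50s averaged.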

In data set [6] the target is T1, Phosphatidylinositol 4,5-bisphosphate 3-kinase catalytic subunit alpha isoform. The data set is described as follows: Inhibition of recombinant PI3K p110alpha using L-alpha-phosphatidylinositol as substrate and [gamma33P]ATP after 60 mins by thin layer chromatographic technique. Put shortly: as §1
In data set [7] the target is Phosphatidylinositol 4,5-bisphosphate 3-kinase catalytic subunit alpha isoform (Homo sapiens, UniProt P42336, E545K). The data set is described as follows: Inhibition of recombinant PI3K p110alpha E545K mutant using L-alpha-phosphatidylinositol as substrate and [gamma33P]ATP after 60 mins by thin layer chromatographic technique.
Phosphatidylinositol 4,5-bisphosphate 3-kinase catalytic subunit alpha isoform (Homo sapiens, UniProt P42336, E545K), sequence (P42336 whole entry E545K, canonical isoform): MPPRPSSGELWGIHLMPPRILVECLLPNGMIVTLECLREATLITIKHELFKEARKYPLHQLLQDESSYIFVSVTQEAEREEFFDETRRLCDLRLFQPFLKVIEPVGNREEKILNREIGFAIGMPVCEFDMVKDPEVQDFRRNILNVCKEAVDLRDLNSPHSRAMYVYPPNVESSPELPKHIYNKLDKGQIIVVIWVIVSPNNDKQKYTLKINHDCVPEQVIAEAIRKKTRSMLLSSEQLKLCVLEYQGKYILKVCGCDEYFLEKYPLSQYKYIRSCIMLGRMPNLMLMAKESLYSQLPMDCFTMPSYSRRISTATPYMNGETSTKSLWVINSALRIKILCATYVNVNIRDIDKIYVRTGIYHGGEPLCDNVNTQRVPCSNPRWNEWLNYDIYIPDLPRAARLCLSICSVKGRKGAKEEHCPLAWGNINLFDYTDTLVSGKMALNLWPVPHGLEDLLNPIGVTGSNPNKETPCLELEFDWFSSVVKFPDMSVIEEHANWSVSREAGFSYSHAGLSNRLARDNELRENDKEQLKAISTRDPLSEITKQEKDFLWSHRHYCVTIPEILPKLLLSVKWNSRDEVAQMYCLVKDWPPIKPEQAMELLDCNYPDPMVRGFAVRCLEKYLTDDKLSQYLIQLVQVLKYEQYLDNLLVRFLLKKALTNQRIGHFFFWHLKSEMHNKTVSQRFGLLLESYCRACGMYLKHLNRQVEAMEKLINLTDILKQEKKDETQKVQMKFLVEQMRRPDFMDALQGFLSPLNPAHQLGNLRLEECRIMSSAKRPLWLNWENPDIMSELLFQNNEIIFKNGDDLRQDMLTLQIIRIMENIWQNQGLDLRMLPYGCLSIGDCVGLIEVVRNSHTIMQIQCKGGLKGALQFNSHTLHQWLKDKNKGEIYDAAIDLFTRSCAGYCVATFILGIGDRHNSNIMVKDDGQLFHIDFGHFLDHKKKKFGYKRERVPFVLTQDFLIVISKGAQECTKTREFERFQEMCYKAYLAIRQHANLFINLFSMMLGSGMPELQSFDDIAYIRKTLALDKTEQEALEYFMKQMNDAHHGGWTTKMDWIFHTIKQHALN
Data set [8] can be described thus: Selectivity ratio of IC50 for PI3K p110beta to IC50 for PI3K p110alpha.
The nature of data set [9]: Inhibition of PKA assessed as residual activity at 10 uM.
Data set [10] has as its target Dual specificity mitogen-activated protein kinase kinase 1 (Homo sapiens) (UniProt Q02750). The data set is described as follows: Inhibition of MKK1 assessed as residual activity at 10 uM.
A further data set concerns Mus musculus. Kind of data set: Toxicity in human HCT116 cells xenografted Rag1 knockout mouse assessed as body weight loss at 20 mg/kg, ip qd measured up to day 10. The settings on record: in vivo. It is filed as organism-based, HCT-116. More on the design: dose 20 mg/kg, route intraperitoneal. A digest of the protocol:
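Female specific-pathogen-free Rag1−/− mice carrying subcutaneous HCT-116 tumours, given 20 mg/kg ip daily for 14 days in a DMSO/PEG-400/hydroxypropyl-β-cyclodextrin/water vehicle; controls received vehicle; n = 7 per group. Bodyweight recorded daily; mice culled if loss exceeded 20% of starting weight.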

The target in data set [11] is Serine/threonine-protein kinase mTOR (Homo sapiens, UniProt P42345). Kind of data set: Inhibition of mTOR.
Data set [12] is described as follows: Cytotoxicity against human NZB5 cells expressing wild type p110alpha assessed as inhibition of [3H]thymidine incorporation after 5 days. It is filed as functional, cell-based. Put shortly:
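Early-passage lab-derived lines in α-MEM with insulin, transferrin, selenite and 5% FBS. Seeded at 1000 cells/well; drug added in 10-fold steps up to 20 µM. Incubated five days under 5% O₂/5% CO₂/90% N₂, with ³H-thymidine (0.04 µCi/well) over the last 6 h. Duplicates per dose; least-squares exponential fit; IC50 is the concentration giving 50% less incorporation.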
On the technique in general: Incorporation of labelled thymidine or its analogues reports DNA synthesis.

Data set [13] can be described thus: Selectivity ratio of IC50 for PI3K p110delta to IC50 for PI3K p110alpha.
Data set [14] concerns the target Misshapen-like kinase 1 (Homo sapiens) (UniProt Q8N4C8). Kind of data set: Inhibition of MINK1 assessed as residual activity at 10 uM.

Activity calls are given as the source filed them. The calls are words filed in the database; no cut-off is given here.

T1 sequence (P42336 whole entry, canonical isoform): as the sequence (P42336 whole entry E545K, canonical isoform) above, with K545E counted along it
High affinity nerve growth factor receptor (Homo sapiens), sequence (P04629 33-796 limits assumed): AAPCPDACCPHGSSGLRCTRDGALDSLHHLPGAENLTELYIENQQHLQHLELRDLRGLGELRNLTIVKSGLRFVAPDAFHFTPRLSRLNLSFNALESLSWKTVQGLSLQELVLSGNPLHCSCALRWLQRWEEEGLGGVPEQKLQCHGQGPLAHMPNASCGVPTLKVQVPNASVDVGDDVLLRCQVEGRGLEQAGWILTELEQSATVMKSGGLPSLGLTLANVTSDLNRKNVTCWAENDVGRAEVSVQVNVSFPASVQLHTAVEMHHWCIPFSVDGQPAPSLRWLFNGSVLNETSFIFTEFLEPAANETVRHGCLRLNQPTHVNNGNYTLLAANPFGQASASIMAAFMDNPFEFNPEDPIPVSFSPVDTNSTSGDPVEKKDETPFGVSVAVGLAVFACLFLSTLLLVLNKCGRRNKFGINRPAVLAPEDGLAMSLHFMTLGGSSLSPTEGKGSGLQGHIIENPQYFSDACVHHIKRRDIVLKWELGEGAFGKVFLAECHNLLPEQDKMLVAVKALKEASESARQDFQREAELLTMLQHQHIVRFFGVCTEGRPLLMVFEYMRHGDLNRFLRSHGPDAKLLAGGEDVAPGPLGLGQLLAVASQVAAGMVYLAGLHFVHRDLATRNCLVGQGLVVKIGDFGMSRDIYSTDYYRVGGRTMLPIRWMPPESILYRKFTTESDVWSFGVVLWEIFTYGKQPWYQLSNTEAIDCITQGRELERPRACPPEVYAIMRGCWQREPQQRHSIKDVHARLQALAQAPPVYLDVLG
Dual specificity mitogen-activated protein kinase kinase 1 (Homo sapiens), sequence (Q02750 whole entry): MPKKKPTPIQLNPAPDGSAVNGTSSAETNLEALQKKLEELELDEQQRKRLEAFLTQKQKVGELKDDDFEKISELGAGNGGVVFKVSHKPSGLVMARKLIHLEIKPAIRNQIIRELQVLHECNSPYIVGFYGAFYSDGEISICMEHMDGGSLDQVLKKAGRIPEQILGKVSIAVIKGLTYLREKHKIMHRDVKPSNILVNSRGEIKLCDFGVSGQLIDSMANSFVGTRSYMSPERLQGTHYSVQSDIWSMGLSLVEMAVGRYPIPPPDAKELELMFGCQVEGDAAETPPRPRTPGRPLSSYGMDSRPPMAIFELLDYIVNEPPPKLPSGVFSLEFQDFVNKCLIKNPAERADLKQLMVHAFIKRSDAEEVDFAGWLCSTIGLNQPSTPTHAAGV
Phosphatidylinositol 4,5-bisphosphate 3-kinase catalytic subunit gamma isoform, sequence (P48736 whole entry, canonical isoform): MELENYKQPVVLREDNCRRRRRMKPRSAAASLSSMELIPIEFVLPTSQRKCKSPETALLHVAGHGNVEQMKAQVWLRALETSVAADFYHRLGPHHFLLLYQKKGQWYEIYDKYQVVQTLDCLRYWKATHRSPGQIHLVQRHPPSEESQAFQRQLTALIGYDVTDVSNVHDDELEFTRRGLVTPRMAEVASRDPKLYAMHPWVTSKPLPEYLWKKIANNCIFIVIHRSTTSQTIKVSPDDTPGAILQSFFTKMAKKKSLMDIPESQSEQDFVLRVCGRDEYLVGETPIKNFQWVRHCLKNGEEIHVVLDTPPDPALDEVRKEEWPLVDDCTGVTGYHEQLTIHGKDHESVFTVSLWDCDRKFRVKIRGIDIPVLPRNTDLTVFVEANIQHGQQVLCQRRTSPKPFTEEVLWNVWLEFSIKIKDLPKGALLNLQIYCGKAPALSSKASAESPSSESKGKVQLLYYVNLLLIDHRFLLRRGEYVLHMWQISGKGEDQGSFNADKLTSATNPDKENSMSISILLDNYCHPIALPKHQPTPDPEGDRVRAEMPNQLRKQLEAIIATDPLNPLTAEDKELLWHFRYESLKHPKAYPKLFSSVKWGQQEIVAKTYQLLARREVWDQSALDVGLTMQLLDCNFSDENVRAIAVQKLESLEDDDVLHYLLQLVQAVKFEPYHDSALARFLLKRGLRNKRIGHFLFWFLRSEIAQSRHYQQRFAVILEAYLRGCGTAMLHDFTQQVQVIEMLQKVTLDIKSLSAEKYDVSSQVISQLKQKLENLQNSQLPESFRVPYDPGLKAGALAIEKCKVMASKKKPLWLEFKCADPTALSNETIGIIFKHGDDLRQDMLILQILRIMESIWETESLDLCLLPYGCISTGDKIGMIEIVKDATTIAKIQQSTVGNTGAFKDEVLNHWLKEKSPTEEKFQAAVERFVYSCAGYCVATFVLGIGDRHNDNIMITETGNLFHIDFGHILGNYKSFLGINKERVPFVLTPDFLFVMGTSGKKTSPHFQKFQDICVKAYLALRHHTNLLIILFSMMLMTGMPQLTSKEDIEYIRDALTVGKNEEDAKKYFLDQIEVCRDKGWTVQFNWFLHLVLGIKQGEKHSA
Ribosomal protein S6 kinase alpha-1 (Homo sapiens), sequence (Q15418 whole entry): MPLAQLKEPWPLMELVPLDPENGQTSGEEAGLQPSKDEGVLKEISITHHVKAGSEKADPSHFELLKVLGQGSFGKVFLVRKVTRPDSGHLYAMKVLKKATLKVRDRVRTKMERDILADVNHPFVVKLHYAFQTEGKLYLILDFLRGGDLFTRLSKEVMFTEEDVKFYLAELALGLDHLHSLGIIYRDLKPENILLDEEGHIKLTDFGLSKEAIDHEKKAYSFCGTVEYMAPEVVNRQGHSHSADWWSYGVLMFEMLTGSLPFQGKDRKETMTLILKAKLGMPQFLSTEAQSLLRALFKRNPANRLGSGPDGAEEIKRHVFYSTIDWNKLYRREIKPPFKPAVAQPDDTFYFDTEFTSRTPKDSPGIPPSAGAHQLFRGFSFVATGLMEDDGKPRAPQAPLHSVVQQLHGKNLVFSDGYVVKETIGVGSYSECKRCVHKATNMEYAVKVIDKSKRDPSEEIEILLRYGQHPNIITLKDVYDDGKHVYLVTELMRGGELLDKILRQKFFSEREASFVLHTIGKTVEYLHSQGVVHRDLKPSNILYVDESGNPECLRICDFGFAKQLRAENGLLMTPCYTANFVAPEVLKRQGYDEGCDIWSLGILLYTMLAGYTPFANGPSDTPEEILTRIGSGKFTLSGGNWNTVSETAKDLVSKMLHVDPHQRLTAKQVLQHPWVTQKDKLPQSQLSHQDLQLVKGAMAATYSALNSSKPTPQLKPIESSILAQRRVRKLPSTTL

With `Cc1ccc([N+](=O)[O-])cc1S(=O)(=O)N(C)/N=C/c1cnn2ccc(C#N)cc12`, the inhibition result in data set [1] was “inactive”. Further, in the data set on HCT-116, the inhibition in vivo at 20 mg/kg was 39.1%. Besides, the half-maximal inhibitory concentration (IC50) was 0.049 µM in data set [2]; 0.014 µM in data set [5]; 0.0009 µM in data set [6]; 0.0007 µM in data set [7]; 0.3 µM in data set [11]; 0.06 µM in data set [12]. Further, the Activity in data set [3] is 2%; in data set [4], 13%; in data set [9], 1%; in data set [10] it was 8%; with Mus musculus, “Non-toxic”; in data set [14], 2%. Moreover, the Ratio IC50 in data set [8] and in data set [13] was 50 in each case.
